A short description of series [1]: Cmax in mouse at 14.6 mg/kg, po by LC-MS/MS analysis. The class given is ADME, organism-based. Further details: dose 14.6 mg/kg, route oral. The conditions noted are these: in vivo.
For series [2], the target named is T1, Free fatty acid receptor 4 (Mus musculus, UniProt Q7TMA4).
T1 sequence (Q7TMA4 whole entry): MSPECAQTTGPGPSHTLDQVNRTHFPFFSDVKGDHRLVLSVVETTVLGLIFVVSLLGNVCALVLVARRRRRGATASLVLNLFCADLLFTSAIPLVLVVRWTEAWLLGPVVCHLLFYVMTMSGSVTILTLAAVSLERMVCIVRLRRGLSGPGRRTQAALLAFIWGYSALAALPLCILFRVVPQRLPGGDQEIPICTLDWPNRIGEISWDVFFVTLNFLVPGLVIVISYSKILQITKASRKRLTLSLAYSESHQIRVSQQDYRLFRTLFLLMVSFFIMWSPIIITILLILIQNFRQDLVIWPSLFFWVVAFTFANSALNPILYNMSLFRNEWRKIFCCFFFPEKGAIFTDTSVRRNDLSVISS
Briefly: Agonist activity at recombinant mouse GPR120 expressed in HEK293 cells. The series is classed as functional, cell-based.

Series [3] relates to Mus musculus. The series can be described thus: Antiobesity activity in diet-induced obesity C57Bl6/J mouse model assessed as change in plasma insulin level at 10 mg/kg qd for 15 days measured on day 15 post 6 hrs fasting. The series is classed as functional.
Series [4] in a line: Volume of distribution at steady state in mouse at 1.15 mg/kg, iv by LC-MS/MS analysis. The series is classed as ADME, organism-based. The note with it: in vivo, read-out: Vdss.
Series [5] deals with Mus musculus. Briefly: Antiobesity activity in diet-induced obesity C57Bl6/J mouse model assessed as basal glucose level in plasma at 10 mg/kg bid for 15 days measured on day 15 post 6 hrs fasting (reference value: 187 +/- 24 mg/dL). The series is classed as functional.
Series [6] relates to Mus musculus. Briefly: Antiobesity activity in diet-induced obesity C57Bl6/J mouse model assessed as change in plasma glucose level at 10 mg/kg qd for 15 days measured on day 15 post 6 hrs fasting. The series is classed as functional.
The target of the next series is Cytochrome P450 3A4 (Homo sapiens, UniProt P08684). Briefly: Inhibition of CYP3A4 (unknown origin). The class given is ADME.
Series [7] has as its system Mus musculus. The series can be described thus: Glucose lowering effect in GPR120 knock out mouse assessed as plasma glucose AUC at 10 mg/kg administered 30 mins prior to glucose challenge measured up to 90 mins post dose by ipGTT (reference value: 7319 mg/dL.min). The series is classed as functional, organism-based. Further details: time < 1.5 hr, dose 10 mg/kg. The essentials: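 Intraperitoneal glucose tolerance test in GPR120 knockout mice at 10 mg/kg. Wild-type mice were run in parallel, and glucose lowering was compared with vehicle-treated animals.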

The target of a further series is Cytochrome P450 2C19 (Homo sapiens, UniProt P33261). Briefly: Inhibition of CYP2C19 (unknown origin). The class given is ADME.
Series [8] has as its target Free fatty acid receptor 1 (Homo sapiens, UniProt O14842). The series can be described thus: Agonist activity at human GPR40. The class given is functional.

The results in this text go back to ChEMBL document CHEMBL4184291, “Discovery of N-arylpyrroles as agonists of GPR120 for the treatment of type II diabetes” (Bioorg Med Chem Lett, 2018).

Sequence of Cytochrome P450 2C19 (P33261 whole entry): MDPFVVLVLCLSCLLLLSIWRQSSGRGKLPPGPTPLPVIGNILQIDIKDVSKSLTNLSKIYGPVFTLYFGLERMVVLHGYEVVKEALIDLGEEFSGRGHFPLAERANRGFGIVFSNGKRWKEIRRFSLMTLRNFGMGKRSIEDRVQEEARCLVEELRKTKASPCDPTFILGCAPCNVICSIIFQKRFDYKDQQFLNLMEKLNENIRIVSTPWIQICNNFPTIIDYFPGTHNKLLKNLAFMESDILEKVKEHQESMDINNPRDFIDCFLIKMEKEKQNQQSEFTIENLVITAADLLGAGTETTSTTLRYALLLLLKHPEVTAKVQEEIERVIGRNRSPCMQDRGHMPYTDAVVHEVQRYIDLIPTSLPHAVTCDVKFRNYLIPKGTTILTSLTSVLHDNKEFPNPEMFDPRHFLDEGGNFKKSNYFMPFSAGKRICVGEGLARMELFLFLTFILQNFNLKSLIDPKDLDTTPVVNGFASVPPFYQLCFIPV
Sequence of Cytochrome P450 3A4 (P08684 whole entry): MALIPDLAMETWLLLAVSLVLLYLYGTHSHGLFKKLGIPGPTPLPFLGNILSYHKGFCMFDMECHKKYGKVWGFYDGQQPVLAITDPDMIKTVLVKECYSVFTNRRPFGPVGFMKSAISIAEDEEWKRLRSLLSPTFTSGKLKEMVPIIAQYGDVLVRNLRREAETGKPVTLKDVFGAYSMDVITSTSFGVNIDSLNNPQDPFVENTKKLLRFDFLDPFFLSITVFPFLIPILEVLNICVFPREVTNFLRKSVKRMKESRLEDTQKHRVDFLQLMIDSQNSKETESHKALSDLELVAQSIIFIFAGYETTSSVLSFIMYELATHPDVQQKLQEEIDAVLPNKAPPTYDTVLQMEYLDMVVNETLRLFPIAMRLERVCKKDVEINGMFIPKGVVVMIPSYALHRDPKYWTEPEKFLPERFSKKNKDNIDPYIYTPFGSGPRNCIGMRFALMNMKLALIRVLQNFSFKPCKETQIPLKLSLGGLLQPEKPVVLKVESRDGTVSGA
Sequence of Free fatty acid receptor 1 (O14842 whole entry): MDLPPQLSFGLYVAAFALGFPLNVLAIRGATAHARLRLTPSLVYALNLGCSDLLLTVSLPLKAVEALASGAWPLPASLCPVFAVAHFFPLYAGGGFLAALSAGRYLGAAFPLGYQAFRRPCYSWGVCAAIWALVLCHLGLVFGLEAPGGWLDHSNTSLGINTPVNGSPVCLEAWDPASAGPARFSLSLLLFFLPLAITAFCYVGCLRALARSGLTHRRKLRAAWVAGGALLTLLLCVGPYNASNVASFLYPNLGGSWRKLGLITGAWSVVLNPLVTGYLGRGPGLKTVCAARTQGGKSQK

As a reminder, the Cmax is the maximum level reached in the sampled fluid or tissue. For orientation: EC50 means the concentration needed to bring the measured effect to its halfway point. In [1], `O=C(O)CCc1cc(F)c(OCc2c(C(F)(F)F)ccn2-c2ccc(Cl)cc2)c(F)c1` displayed a Cmax of 18700 ng/mL. The EC50 in series [2] turned out to be 0.193 µM; in [8], 3.34 µM. Moreover, the Activity with Mus musculus [3] was 457 pg/mL; in the series on Mus musculus [5] it was 203 mg/dL; with Mus musculus [6] it was -23.7 mg/dL. Besides, the Vd in series [4] stood at 1.14 L/kg. Besides, the INH is greater than 10 µM at Cytochrome P450 3A4 and 10 µM at Cytochrome P450 2C19. In addition, the AUC in the series with Mus musculus [7] is 7430 mg/dL·min.
